Reference: ChEMBL document CHEMBL1153806, “Preclinical efficacy of a carboxylesterase 2-activated prodrug of doxazolidine” (J Med Chem, 2009)
Activity calls are given as the source filed them. The rule behind the calls is not given here.

How the values were obtained:
Mus musculus [1] = experiment: Toxicity in NOD/SCID mouse xenografted with human HepG2 cells expressing CES2 gene at 3 mg/kg, iv administered on day 7, 14 and 21 after tumor implantation; assay type: organism-based; design: dose 3 mg/kg, route intravenous; settings: in vivo
Mus musculus [2] = experiment: Toxicity in athymic nude mouse xenografted with human NCI-H1435 cells expressing CES2 gene assessed as inflammatory cell infiltration in ileum administered with six iv injection of 3 to 4 mg/kg by hematoxylin/eosin staining-based microscopy; assay type: organism-based; design: dose 3-4 mg/kg, route intravenous; settings: in vivo
In short: (§1)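 Kidney and ileum taken from the H1435 nude-mouse study (six i.v. injections). Formalin-fixed for 24 h, paraffin-embedded, and cut into 4 µm sections. Sections deparaffinized in xylene, rehydrated through an ethanol series, stained in Harris hematoxylin for 50 s with eosin, then dehydrated and mounted. Morphology assessed by microscopy.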

Mus musculus [3] = experiment: Toxicity in athymic nude mouse xenografted with human NCI-H1435 cells expressing CES2 gene assessed as myofibril disorganization and vacuolization of heart tissue administered with six iv injection of 3 to 4 mg/kg by hematoxylin/eosin staining-based microscopy; assay type: organism-based; design: dose 3-4 mg/kg, route intravenous; settings: in vivo
In short: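 Hearts and livers taken from the H1435 nude-mouse study (six i.v. injections) after CO₂/cervical dislocation. Fixed in 10% formalin for 24 h, paraffin-embedded, and cut at 4 µm. Slides deparaffinized in xylene and ethanol, stained with Mayer's hematoxylin for 2 min, blued in 1% ammonium hydroxide, and counterstained with eosin for 30 s. Examined by light microscopy.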

[4] = Cytotoxicity against human NCI-H1435 cells expressing CES2 gene after 5 to 6 days by MTT assay; assay type: functional
In short: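 MTT growth assay: 2000–4000 viable cells plated, left overnight at 37 °C in 5% CO₂, then exposed to a range of drug concentrations for 5–6 days. MTT added at 0.4 mg/mL final for 4 h, and formazan dissolved in 0.2 N HCl in 75% isopropanol. Absorbance normalized to vehicle control and IC₅₀ obtained from the curves.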

HepG2 [5] = experiment: Antitumor activity against human HepG2 cells expressing CES2 gene xenografted in NOD/SCID mouse assessed as inhibition of tumor growth at 4 to 5 mg/kg, iv administered on day 7, 14 and 21 after tumor implantation; assay type: functional, organism-based
In short: (§2)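 NOD/SCID females, 4–6 weeks old, each given ~1.5 × 10⁷ N-Hep G2 cells s.c. in the left flank; 10 mice/group. Dosed i.v. by tail vein on days 7, 14 and 21, in mg/kg Dox-equivalent, from DMSO diluted into D5W (5% DMSO/95% D5W), 100 µL/mouse. Vehicle-only controls. The 3 mg/kg group was redosed at 5 mg/kg on days 45 and 52. Tumor volume (π × short diameter² × long diameter/6) measured weekly.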

Mus musculus [6] = experiment: Toxicity in athymic nude mouse xenografted with human NCI-H1435 cells expressing CES2 gene assessed as vacuolar damage in ileum administered with six iv injection of 3 to 4 mg/kg by hematoxylin/eosin staining-based microscopy; assay type: organism-based; design: dose 3-4 mg/kg, route intravenous; settings: in vivo; in short: as §1
[7] = Toxicity in pentyl PABC-doxazolidine-treated NOD/SCID mouse xenografted with human HepG2 cells expressing CES2 gene assessed as mortality rate at 5 mg/kg, iv administered on day 45 after tumor implantation; assay type: organism-based; design: dose 5 mg/kg, route intravenous; settings: in vivo, read-out: Activity
In short: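 NOD/SCID females carried s.c. left-flank N-Hep G2 xenografts (about 1.5 × 10⁷ cells). They first received i.v. 3 mg/kg Dox-equivalent on days 7, 14 and 21. The same group was then redosed i.v. at 5 mg/kg on days 45 and 52 in 5% DMSO/95% D5W. There were 10 mice per group. Deaths were counted to the end of the study.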

NCI-H1435 [8] = experiment: Antitumor activity against human NCI-H1435 cells expressing CES2 gene xenografted in pentyl PABC-doxazolidine-pretreated athymic nude mouse assessed as inhibition of tumor growth at 3 to 4 mg/kg, iv administered on day 70 after tumor implantation; assay type: functional, organism-based
In short: (§3)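 Athymic nude females, 4–6 weeks old, given ~2 × 10⁶ H1435 cells s.c. in the left flank on day 0; 10 mice/group. I.v. tail-vein doses (Dox-equivalent mg/kg) in 5% DMSO/95% D5W on days 7, 14 and 21, with all groups retreated on days 56, 63 and 70; vehicle controls. Caliper volume π × short² × long/6. Cube roots analysed with day-7 size as baseline covariate, by period.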

Mus musculus [9] = experiment: Toxicity in NOD/SCID mouse xenografted with human HepG2 cells expressing CES2 gene assessed as body weight change at 3 mg/kg, iv administered on day 7, 14 and 21 after tumor implantation; assay type: organism-based; design: dose 3 mg/kg, route intravenous; settings: in vivo
In short: (§4)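 Same NOD/SCID N-Hep G2 flank xenograft model: i.v. tail-vein dosing on days 7, 14 and 21 in 5% DMSO/95% D5W, doses in Dox-equivalent mg/kg, 10 mice/group, vehicle controls. Body weight recorded weekly and followed over the first 5 weeks.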

HepG2 [10] = experiment: Antitumor activity against human HepG2 cells expressing CES2 gene xenografted in pentyl PABC-doxazolidine-treated NOD/SCID mouse assessed as slowing of large, rapidly growing tumor growth at 5 mg/kg, iv administered on day 52 after tumor implantation; assay type: functional, organism-based; design: dose 5 mg/kg; in short: as §2
Mus musculus [11] = experiment: Toxicity in athymic nude mouse xenografted with human NCI-H1435 cells expressing CES2 gene assessed as thickening of Bowman's capsule in glomerulus administered with six iv injection of 4 mg/kg by hematoxylin/eosin staining-based microscopy; assay type: organism-based; design: dose 4 mg/kg, route intravenous; settings: in vivo
In short: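 Female athymic nude mice, 4–6 weeks old, 10 per group. About 2 × 10⁶ H1435 cells were implanted s.c. into the left flank. I.v. tail-vein doses (Dox-equivalent) were given on days 7, 14, 21, 56, 63 and 70 in 5% DMSO/95% D5W. At sacrifice, organs were fixed in 10% formalin for 24 h and paraffin-embedded. Sections were cut at 4 µm and stained with hematoxylin/eosin for microscopy.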

NCI-H1435 [12] = experiment: Antitumor activity against human NCI-H1435 cells expressing CES2 gene xenografted in pentyl PABC-doxazolidine-pretreated athymic nude mouse assessed as inhibition of tumor growth at 3 to 4 mg/kg, iv administered on day 56 after tumor implantation; assay type: functional, organism-based; in short: as §3
Mus musculus [13] = experiment: Toxicity in NOD/SCID mouse xenografted with human HepG2 cells expressing CES2 gene assessed as body weight change at 4 mg/kg, iv administered on day 7, 14 and 21 after tumor implantation; assay type: organism-based; design: dose 4 mg/kg, route intravenous; settings: in vivo
In short: (§5)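 Female NOD/SCID mice, 4–6 weeks old, 10 per group. About 1.5 × 10⁷ N-Hep G2 cells were injected s.c. into the left flank. Tail-vein i.v. dosing (mg/kg Dox-equivalent weight) was given on days 7, 14 and 21. Vehicle was 5% DMSO/95% D5W, and controls received vehicle only. Body weight was measured weekly over the first 5 weeks. Survival was followed to study end.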

Mus musculus [14] = experiment: Toxicity in NOD/SCID mouse xenografted with human HepG2 cells expressing CES2 gene assessed as body weight loss at 5 mg/kg, iv administered on day 7, 14 and 21 after tumor implantation measured after 5 weeks; assay type: organism-based; design: dose 5 mg/kg, route intravenous; settings: in vivo, 840 h; in short: as §4
HepG2 [15] = experiment: Antitumor activity against human HepG2 cells expressing CES2 gene xenografted in NOD/SCID mouse assessed as inhibition of tumor growth at 3 mg/kg, iv administered on day 7, 14 and 21 after tumor implantation; assay type: functional, organism-based; design: dose 3 mg/kg; in short: as §2
NCI-H460 = experiment: Cytotoxicity against human H460 cells expressing CES2 gene
Mus musculus [16] = experiment: Toxicity in NOD/SCID mouse xenografted with human HepG2 cells expressing CES2 gene assessed as survival at 5 mg/kg, iv administered on day 7, 14 and 21 after tumor implantation; assay type: organism-based; design: dose 5 mg/kg, route intravenous; settings: in vivo; in short: as §5

Compound: CCCCCOC(=O)Nc1ccc(COC(=O)N2CO[C@@H]3[C@H](C)O[C@@H](O[C@H]4C[C@](O)(C(=O)CO)Cc5c(O)c6c(c(O)c54)C(=O)c4c(OC)cccc4C6=O)C[C@@H]32)cc1
- Activity (Mus musculus [1]): Non-toxic
- Activity (Mus musculus [2]): Non-toxic
- Activity (Mus musculus [3]): Non-toxic
- logIC50 [4]: -6.92
- inhibition (HepG2 [5]): Active
- Activity (Mus musculus [6]): Non-toxic
- mortality [7]: 60%
- inhibition (NCI-H1435 [8]): Active
- Activity (Mus musculus [9]): Non-toxic
- Activity (HepG2 [10]): Active
- Activity (Mus musculus [11]): Toxic
- inhibition (NCI-H1435 [12]): Active
- Activity (Mus musculus [13]): Active
- Activity (Mus musculus [14]): 10%
- inhibition (HepG2 [15]): inactive
- GI50 (NCI-H460): 447 nM
- Activity (Mus musculus [16]): Non-toxic
